Assay results: ChEMBL document CHEMBL1255284, “Aspergillus section Fumigati: antifungal susceptibility patterns and sequence-based identification” (2008)
In brackets after ≈: the same amount, converted by molar mass.

Key:
Aspergillus lentulus [1] = test: Antimicrobial activity against Aspergillus lentulus isolate CNM-CM-3364 obtained from bronchoalveolar lavage fluid of patient after 48 hrs by broth microdilution method; format: functional; conditions: isolate CNM-CM-3364, Lung
How it was run: (§1)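 CLSI M38-A broth microdilution with modifications: RPMI 1640 with L-glutamine, 2% glucose, buffered to pH 7 with 0.165 M MOPS. Inoculum of 1 × 10^5 to 5 × 10^5 CFU/ml from 3- to 5-day-old cultures. Incubated 35°C, 48 h, humid. Visual reading with a mirror. MIC is complete growth inhibition; echinocandin MEC is hyphal morphological alteration. Azoles 8 to 0.015 μg/ml; others 16 to 0.03 μg/ml.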

Aspergillus lentulus [2] = test: Antimicrobial activity against Aspergillus lentulus isolate CNM-CM-3537 obtained from sputum of patient after 48 hrs by broth microdilution method; format: functional; conditions: isolate CNM-CM-3537, 48 h; how it was run: as §1
Aspergillus lentulus [3] = test: Antimicrobial activity against Aspergillus lentulus isolate CNM-CM-4415 obtained from sputum of patient after 48 hrs by broth microdilution method; format: functional; conditions: isolate CNM-CM-4415, 48 h; how it was run: as §1
Aspergillus lentulus [4] = test: Antimicrobial activity against Aspergillus lentulus isolate CNM-CM-4387 obtained from sputum of patient after 48 hrs by broth microdilution method; format: functional; conditions: isolate CNM-CM-4387, 48 h; how it was run: as §1
[5] = test system: Neosartorya pseudofischeri; test: Antimicrobial activity against Neosartorya pseudofischeri isolate CNM-CM-3914 obtained from nail of patient after 48 hrs by broth microdilution method; format: functional; conditions: Aspergillus thermomutatus, isolate CNM-CM-3914, 48 h
How it was run: (§2)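 CLSI M38-A broth microdilution with modifications: RPMI 1640 with L-glutamine, MOPS-buffered to pH 7, plus 2% glucose. Inoculum 1 × 10^5 to 5 × 10^5 CFU/ml from 3–5-day cultures. Incubated at 35°C for 48 h, humid. Read visually with a mirror. MIC = complete growth inhibition; echinocandin MEC = altered hyphal morphology. QC strain A. fumigatus ATCC 2004305.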

Aspergillus lentulus [6] = test: Antimicrobial activity against Aspergillus lentulus isolate CNM-CM-1290 obtained from sputum of patient after 48 hrs by broth microdilution method; format: functional; conditions: isolate CNM-CM-1290, 48 h; how it was run: as §1
Aspergillus lentulus [7] = test: Antimicrobial activity against Aspergillus lentulus isolate CNM-CM-3583 obtained from sputum of patient after 48 hrs by broth microdilution method; format: functional; conditions: isolate CNM-CM-3583, 48 h; how it was run: as §1
Neosartorya hiratsukae [8] = test: Antimicrobial activity against Neosartorya hiratsukae isolate CNM-CM-3764 obtained from oropharyngeal exudate of patient after 48 hrs by broth microdilution method; format: functional; conditions: Aspergillus hiratsukae, isolate CNM-CM-3764, 48 h; how it was run: as §1
Aspergillus lentulus [9] = test: Antimicrobial activity against Aspergillus lentulus isolate CNM-CM-3599 obtained from sputum of patient after 48 hrs by broth microdilution method; format: functional; conditions: isolate CNM-CM-3599, 48 h; how it was run: as §1
Aspergillus viridinutans [10] = test: Antimicrobial activity against Aspergillus viridinutans isolate CNM-CM-3147 obtained from oropharyngeal exudate of patient after 48 hrs by broth microdilution method; format: functional; conditions: isolate CNM-CM-3147, 48 h; how it was run: as §1
[11] = test system: Aspergillus fumigatiaffinis; test: Antimicrobial activity against Aspergillus fumigatiaffinis isolate CNM-CM-3227 obtained from bronchoalveolar lavage fluid of patient after 48 hrs by broth microdilution method; conditions: isolate CNM-CM-3227, Lung
Aspergillus fumigatus = test: Antimicrobial activity against Aspergillus fumigatus ATCC 2004305 after 48 hrs by broth microdilution method; format: functional; conditions: ATCC 2004305, 48 h
Aspergillus lentulus [12] = test: Antimicrobial activity against Aspergillus lentulus isolate CNM-CM-4428 obtained from skin of patient after 48 hrs by broth microdilution method; format: functional; conditions: isolate CNM-CM-4428, 48 h; how it was run: as §1
Neosartorya hiratsukae [13] = test: Antimicrobial activity against Neosartorya hiratsukae isolate CNM-CM-3303 obtained from skin of patient after 48 hrs by broth microdilution method; format: functional; conditions: Aspergillus hiratsukae, isolate CNM-CM-3303, 48 h; how it was run: as §1
Aspergillus lentulus [14] = test: Antimicrobial activity against Aspergillus lentulus isolate CNM-CM-4330 obtained from sputum of patient after 48 hrs by broth microdilution method; format: functional; conditions: isolate CNM-CM-4330, 48 h; how it was run: as §1
[15] = test system: Neosartorya pseudofischeri; test: Antimicrobial activity against Neosartorya pseudofischeri isolate CNM-CM-3769 obtained from sputum of patient after 48 hrs by broth microdilution method; format: functional; conditions: Aspergillus thermomutatus; how it was run: as §2
[16] = test system: Neosartorya pseudofischeri; test: Antimicrobial activity against Neosartorya pseudofischeri isolate CNM-CM-4060 obtained from sputum of patient after 48 hrs by broth microdilution method; format: functional; conditions: Aspergillus thermomutatus; how it was run: as §2
Aspergillus lentulus [17] = test: Antimicrobial activity against Aspergillus lentulus isolate CNM-CM-4420 obtained from nail of patient after 48 hrs by broth microdilution method; format: functional; conditions: isolate CNM-CM-4420, 48 h; how it was run: as §1
[18] = test system: Aspergillus fumigatiaffinis; test: Antimicrobial activity against Aspergillus fumigatiaffinis isolate CNM-CM-2280 obtained from sputum of patient after 48 hrs by broth microdilution method; conditions: isolate CNM-CM-2280, 48 h
Neosartorya hiratsukae [19] = test: Antimicrobial activity against Neosartorya hiratsukae isolate CNM-CM-3740 obtained from oropharyngeal exudate of patient after 48 hrs by broth microdilution method; format: functional; conditions: Aspergillus hiratsukae, isolate CNM-CM-3740, 48 h; how it was run: as §1
Neosartorya hiratsukae [20] = test: Antimicrobial activity against Neosartorya hiratsukae isolate CNM-CM-4328 obtained from cornea of patient after 48 hrs by broth microdilution method; format: functional; conditions: Aspergillus hiratsukae, isolate CNM-CM-4328, Cornea; how it was run: as §1
Aspergillus lentulus [21] = test: Antimicrobial activity against Aspergillus lentulus isolate CNM-CM-4426 obtained from sputum of patient after 48 hrs by broth microdilution method; format: functional; conditions: isolate CNM-CM-4426, 48 h; how it was run: as §1
[22] = test system: Neosartorya pseudofischeri; test: Antimicrobial activity against Neosartorya pseudofischeri isolate CNM-CM-2270 obtained from sputum of patient after 48 hrs by broth microdilution method; format: functional; conditions: Aspergillus thermomutatus, isolate CNM-CM-2270, 48 h; how it was run: as §2
Aspergillus lentulus [23] = test: Antimicrobial activity against Aspergillus lentulus isolate CNM-CM-3538 obtained from sputum of patient after 48 hrs by broth microdilution method; format: functional; conditions: isolate CNM-CM-3538, 48 h; how it was run: as §1
Aspergillus viridinutans [24] = test: Antimicrobial activity against Aspergillus viridinutans isolate CNM-CM-4518 obtained from nail of patient after 48 hrs by broth microdilution method; format: functional; conditions: isolate CNM-CM-4518, 48 h; how it was run: as §1
Aspergillus lentulus [25] = test: Antimicrobial activity against Aspergillus lentulus isolate CNM-CM-4370 obtained from sputum of patient after 48 hrs by broth microdilution method; format: functional; conditions: isolate CNM-CM-4370, 48 h; how it was run: as §1
Aspergillus lentulus [26] = test: Antimicrobial activity against Aspergillus lentulus isolate CNM-CM-3134 obtained from sputum of patient after 48 hrs by broth microdilution method; format: functional; conditions: isolate CNM-CM-3134, 48 h; how it was run: as §1
Neosartorya hiratsukae [27] = test: Antimicrobial activity against Neosartorya hiratsukae isolate CNM-CM-3305 obtained from skin of patient after 48 hrs by broth microdilution method; format: functional; conditions: Aspergillus hiratsukae, isolate CNM-CM-3305, 48 h; how it was run: as §1
[28] = test system: Aspergillus fumisynnematus; test: Antimicrobial activity against Aspergillus fumisynnematus isolate CNM-CM-4063 obtained from bronchoalveolar aspirate of patient after 48 hrs by broth microdilution method; format: functional; conditions: isolate CNM-CM-4063, Lung; how it was run: as §1

Structure (SMILES) | MIC (Aspergillus lentulus [1]) | MIC (Aspergillus lentulus [2]) | MIC (Aspergillus lentulus [3]) | MIC (Aspergillus lentulus [4]) | MIC [5] | MIC (Aspergillus lentulus [6]) | MIC (Aspergillus lentulus [7]) | MIC (Neosartorya hiratsukae [8]) | MIC (Aspergillus lentulus [9]) | MIC (Aspergillus viridinutans [10]) | MIC [11] | MIC (Aspergillus fumigatus) | MIC (Aspergillus lentulus [12]) | MIC (Neosartorya hiratsukae [13]) | MIC (Aspergillus lentulus [14]) | MIC [15] | MIC [16] | MIC (Aspergillus lentulus [17]) | MIC [18] | MIC (Neosartorya hiratsukae [19]) | other results
CN(C/C=C/C#CC(C)(C)C)Cc1cccc2ccccc12 [TERBINAFINE] | 0.5 µg/mL (≈ 1.72 µM) | 1 µg/mL (≈ 3.43 µM) | 0.5 µg/mL (≈ 1.72 µM) | 0.5 µg/mL (≈ 1.72 µM) | 0.5 µg/mL (≈ 1.72 µM) | 1.33 µg/mL (≈ 4.56 µM) | 1.25 µg/mL (≈ 4.29 µM) | 0.25 µg/mL (≈ 0.858 µM) | 1 µg/mL (≈ 3.43 µM) | 1.2 µg/mL (≈ 4.12 µM) | 1.4 µg/mL (≈ 4.8 µM) | 2 µg/mL (≈ 6.86 µM) | 0.66 µg/mL (≈ 2.26 µM) | 0.09 µg/mL (≈ 0.309 µM) | 0.5 µg/mL (≈ 1.72 µM) | 1.33 µg/mL (≈ 4.56 µM) | 0.5 µg/mL (≈ 1.72 µM) | 1 µg/mL (≈ 3.43 µM) | 1.66 µg/mL (≈ 5.7 µM) | 0.2 µg/mL (≈ 0.686 µM) | MIC (Neosartorya hiratsukae [20]): 0.09 µg/mL (≈ 0.309 µM); MIC (Aspergillus lentulus [21]): 0.83 µg/mL (≈ 2.85 µM); MIC [22]: 1 µg/mL (≈ 3.43 µM); MIC (Aspergillus lentulus [23]): 1 µg/mL (≈ 3.43 µM); MIC (Aspergillus viridinutans [24]): 0.75 µg/mL (≈ 2.57 µM); MIC (Aspergillus lentulus [25]): 0.5 µg/mL (≈ 1.72 µM); MIC (Aspergillus lentulus [26]): 1.75 µg/mL (≈ 6 µM); MIC (Neosartorya hiratsukae [27]): 0.06 µg/mL (≈ 0.206 µM); MIC [28]: 1.66 µg/mL (≈ 5.7 µM)
C[C@@H](c1ncncc1F)[C@](O)(Cn1cncn1)c1ccc(F)cc1F [VORICONAZOLE] | 5.6 µg/mL (≈ 16 µM) | 3.5 µg/mL (≈ 10 µM) | 5.33 µg/mL (≈ 15.3 µM) | 4 µg/mL (≈ 11.5 µM) | 6.66 µg/mL (≈ 19.1 µM) | 4.5 µg/mL (≈ 12.9 µM) | 3.5 µg/mL (≈ 10 µM) | 1.66 µg/mL (≈ 4.75 µM) | 4 µg/mL (≈ 11.5 µM) | 4 µg/mL (≈ 11.5 µM) | 5.6 µg/mL (≈ 16 µM) | 0.25 µg/mL (≈ 0.716 µM) | 5 µg/mL (≈ 14.3 µM) | 0.5 µg/mL (≈ 1.43 µM) | 3 µg/mL (≈ 8.59 µM) | 3.33 µg/mL (≈ 9.53 µM) | 3.33 µg/mL (≈ 9.53 µM) | 5.33 µg/mL (≈ 15.3 µM) | 6.66 µg/mL (≈ 19.1 µM) | 1 µg/mL (≈ 2.86 µM) | MIC (Neosartorya hiratsukae [20]): 1.25 µg/mL (≈ 3.58 µM); MIC (Aspergillus lentulus [21]): 5.33 µg/mL (≈ 15.3 µM); MIC [22]: 3 µg/mL (≈ 8.59 µM); MIC (Aspergillus lentulus [23]): 7.5 µg/mL (≈ 21.5 µM); MIC (Aspergillus viridinutans [24]): 4 µg/mL (≈ 11.5 µM); MIC (Aspergillus lentulus [25]): 5.33 µg/mL (≈ 15.3 µM); MIC (Aspergillus lentulus [26]): 6 µg/mL (≈ 17.2 µM); MIC (Neosartorya hiratsukae [27]): 0.375 µg/mL (≈ 1.07 µM); MIC [28]: 0.83 µg/mL (≈ 2.38 µM)
